Data on 23 compounds can be found in ChEMBL document CHEMBL1136969, “Synthesis of novel 2-alkoxy-3-amino-3-arylpropan-1-ols and 5-alkoxy-4-aryl-1,3-oxazinanes with antimalarial activity” (J Med Chem, 2009).

SMILES strings stand for the structures.

The subject of series [1] is Plasmodium falciparum. Description: Antiplasmodial activity after 48 hrs against chloroquine-sensitive Plasmodium falciparum D10 infected human erythrocytes by LDH reporter assay. Type of series: functional, organism-based. The conditions noted are these: D10, 48 h. An outline of the steps: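 Asexual erythrocytic P. falciparum D10 (CQ-sensitive) kept in continuous culture (modified Trager–Jensen); growth read by parasite lactate dehydrogenase assay (modified Makler). Samples from 2 mg/mL stocks in 10% DMSO, sonicated, suspensions allowed; tested from 100 µg/mL in 2-fold serial dilutions in complete medium, 10 concentrations down to 0.2 µg/mL. Chloroquine reference from 100 ng/mL. Duplicate, one occasion; IC50 from full dose-response.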
(In general: In a reporter assay the amount or activity of a reporter protein is the signal.)

The test system of series [2] is CHO. Description: Cytotoxicity against CHO cells by MTT assay. Format: cell-based. Particulars: Cricetulus griseus. An outline of the steps: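 MTT colorimetric growth/survival assay. Samples from 2 mg/mL stocks in 10% methanol or 10% DMSO, suspensions allowed, stored at -20 °C; 10-fold serial dilutions in complete medium, six concentrations. Emetine reference from 100 µg/mL down to 0.001 µg/mL. Triplicate, one occasion; IC50 by nonlinear dose-response curve fitting.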
In general terms: Tetrazolium assays rely on reduction of a dye to a coloured formazan, in cell work by metabolically active cells.

The nature of series [3]: Selectivity index, ratio of IC50 for CHO cells to IC50 for chloroquine-sensitive Plasmodium falciparum D10. Format: toxicity, cell-based. Particulars: hamster, read-out: Ratio IC50.
Series [4] concerns CHO. The series can be described thus: Cytotoxicity against CHO cells at 100 ug/mL by MTT assay. Type of series: cell-based, Cricetulus griseus. Particulars: chinese hamster.

For orientation: IC50 means the concentration at which inhibition is half-maximal. A low value points to greater potency. On to `CCCN[C@@H](c1ccccc1)[C@H](CO)Oc1ccccc1`, for which the midpoint of inhibition in series [1], the IC50, lay at 85.2 µM. The IC90 is the concentration needed for an effect of 90%. A low value points to greater potency. In series [1], `CCCN[C@@H](c1ccc(C)cc1)[C@H](CO)Oc1ccccc1` had an IC50 of 13.7 µM and an IC90 of 252 µM. Also, it took 326 µM to reach half-maximal inhibition in series [2] (IC50). Moreover, the selectivity ratio in series [3] stood at 23.8. In the case of `CCCN[C@@H](c1ccc(OC)cc1)[C@H](CO)Oc1ccccc1`, in series [1], the IC50 came out at 16.4 µM and the IC90 came to 47.8 µM. Further, the midpoint of inhibition in series [2], the IC50, lay at 145 µM. Moreover, in series [3], the selectivity ratio was determined as 8.8. `CCCN1COC[C@@H](Oc2ccccc2)[C@H]1c1ccc(OC)cc1` registered an IC50 in series [1] of 87.1 µM.

In the case of `CCCN[C@@H](c1cccc(OC)c1)[C@H](CO)Oc1ccccc1`, in series [1], the midpoint of inhibition, the IC50, lay at 25.2 µM and it took 102 µM to reach the 90% level (IC90). In series [1], `OC[C@H](OCc1ccccc1)[C@H](Nc1ccccc1)c1ccc(Cl)cc1` (relative stereo) gave an IC50 of 6.36 µM and an IC90 of 12.5 µM. Also, in series [4], the Activity entry was “Non-toxic”.

In series [1], `OC[C@H](OCc1ccccc1)[C@@H](NCc1ccccc1)c1ccccc1Br` (relative stereo) displayed an IC50 of 10.5 µM and a concentration for an effect of 90% (IC90) of 43.1 µM. The Activity result in series [4] is “Non-toxic”.

Turning to `CC(C)N[C@@H](c1ccccc1)[C@H](CO)OCc1ccccc1` (relative stereo), in series [1], the IC50 was 45.9 µM and it took 165 µM to reach the 90% level (IC90). In series [1], `OC[C@H](Oc1ccccc1)[C@@H](NCc1ccccc1)c1ccccc1F` (relative stereo) displayed an IC50 of 25.1 µM and a 90% effect concentration (IC90) of 223 µM. Regarding `CC(C)N1COC[C@@H](OCc2ccccc2)[C@H]1c1ccccc1` (relative stereo), the IC50 in series [1] is 66.3 µM. `Cc1ccc([C@@H]2[C@H](OCc3ccccc3)COCN2CC(C)C)cc1` (relative stereo) came in with an IC50 in series [1] of 30.3 µM. This IC50 lies about 2.2-fold lower than the previous one. Take `Cc1ccc([C@H](NCC(C)C)[C@H](CO)OCc2ccccc2)cc1` (relative stereo): in series [1], it took 15.3 µM to reach half-maximal inhibition (IC50) and the 90% effect level (IC90) was put at 70.8 µM. This compound also displayed a half-inhibitory concentration (IC50) in series [2] of 144 µM. Further, in series [3], the selectivity ratio stood at 9.4. In series [1], `Clc1ccc([C@@H]2[C@H](OCc3ccccc3)COCN2c2ccccc2)cc1` (relative stereo) displayed an IC50 of 19.4 µM and a concentration for an effect of 90% (IC90) of 138 µM. In the case of `COc1cccc([C@@H](NC2CCCCC2)[C@H](CO)OC)c1` (relative stereo), the IC50 in series [1] came out at 175 µM. In series [1], `Fc1ccccc1[C@@H]1[C@H](Oc2ccccc2)COCN1Cc1ccccc1` (relative stereo) registered a half-maximal inhibitory concentration (IC50) of 16.8 µM and an IC90 of 118 µM. In addition, the Activity entry in series [4] was “Non-toxic”. `CCCN1COC[C@@H](Oc2ccccc2)[C@H]1c1ccccc1` (relative stereo): the IC50 in series [1] amounted to 84.9 µM. This lies in the double-digit micromolar range. The compound `CO[C@@H]1COCN(C(C)(C)C)[C@@H]1c1ccc(C)cc1` (relative stereo) displayed an IC50 in series [1] of 121 µM. In series [1], `Brc1ccccc1[C@@H]1[C@H](OCc2ccccc2)COCN1Cc1ccccc1` (relative stereo) displayed an IC50 of 14.1 µM and an IC90 of 38.6 µM. For the same compound, in series [4], the Activity entry is recorded as “Non-toxic”. `COc1cccc([C@@H]2[C@H](OC)COCN2C2CCCCC2)c1` (relative stereo) returned an IC50 in series [1] of 42.6 µM. For `Cc1ccc([C@@H]([C@H](CO)OCc2ccccc2)N(C)CC(C)C)cc1` (relative stereo), in series [1], the IC50 amounted to 82 µM. Same read-out and setting: in the case of `CCCN1COC[C@@H](Oc2ccccc2)[C@H]1c1ccc(C)cc1` (relative stereo) it was 129 µM. In series [1], `CCN(CC)CCCC(C)Nc1ccnc2cc(Cl)ccc12` (centres undefined) [CHLOROQUINE] had a 90% effect concentration (IC90) of 0.067 µM.

Consider `CC[C@H]1CN2CCc3cc(OC)c(OC)cc3[C@@H]2C[C@@H]1C[C@H]1NCCc2cc(OC)c(OC)cc21` [EMETINE], for which the concentration for half-maximal inhibition (IC50) in series [2] came out at 0.108 µM.
